PAFAH1B3 inh: PAFAH1B3 enzyme inhibitors, primary screen, biochemical, fluorescence polarization, human; inhibition, % at 3.39 µM; Platelet-activating factor acetylhydrolase IB subunit alpha1 (Homo sapiens), Q15102; recombinant PAFAH1B3, FP-rhodamine probe; AID 492972, 2010; hit rate 0.28% among 340,000;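 active means inhibition above the screen-wide average of all tested compounds plus 3 SD, cut at about 25% in these data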;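 further: 0% = enzyme with DMSO only and 100% = wells lacking PAFAH1B3 protein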
PAFAH1B2 inh: PAFAH1B2 enzyme inhibitors, primary screen, biochemical, fluorescence polarization, human. recombinant PAFAH1B2, FP-rhodamine activity probe. inhibition, % at 3.39 µM. hit rate 1.2% among 340,000;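 active means inhibition above the mean of all tested compounds plus 3 SD, cut at about 24% in these data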;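 further: 0% = enzyme with DMSO and 100% = wells lacking PAFAH1B2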
Target sequence (P68402 whole entry, looked up): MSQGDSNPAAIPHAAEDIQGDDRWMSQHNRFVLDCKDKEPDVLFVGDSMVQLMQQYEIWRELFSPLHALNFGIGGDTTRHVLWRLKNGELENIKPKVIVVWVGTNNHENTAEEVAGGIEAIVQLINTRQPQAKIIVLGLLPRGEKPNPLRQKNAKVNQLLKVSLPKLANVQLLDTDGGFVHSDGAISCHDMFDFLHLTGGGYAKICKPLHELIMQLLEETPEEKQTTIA
NR3A LBD binder: binders of NR3A ligand-binding domain, primary screen, biophysical, differential scanning fluorimetry, uHTS; Glutamate receptor ionotropic, NMDA 3A (GRIN3A) ligand-binding domain; NR3A LBD differential scanning fluorimetry, Tm shift; 0% = protein alone, 100% = glycine-bound protein; Tm shift relative to glycine control, % at 25 µM; hit rate 2.5% among 340,000; AID 1259313, 2017;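 active means melting temperature shift of at least 10% of the positive control shift, at one fixed dose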
PAFAH2 FP inh: PAFAH2 enzyme inhibitors, primary screen, biochemical, fluorescence polarization, human; Platelet-activating factor acetylhydrolase 2, cytoplasmic (Homo sapiens), Q99487; recombinant PAFAH2, FP-rhodamine activity probe; inhibition, % at 3.39 µM; hit rate 0.99% among 340,000;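 active means inhibition above the mean over all tested compounds plus 3 SD, cut at about 30% in these data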;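 further: inhibitors block probe labeling of enzyme so polarization drops; 0% = enzyme with DMSO and 100% = wells lacking PAFAH2 protein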
UCH37 inh: inhibitors of human UCH37 deubiquitinase, primary screen, biochemical, Ub-AMC cleavage, fluorescence; Ubiquitin carboxyl-terminal hydrolase isozyme L5 (Homo sapiens), Q9Y5K5; purified proteasome/UCH37; inhibition, % (concentration not given with the values); hit rate 0.33% among 330,000; AID 588478, 2011;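 active means mean inhibition over replicate wells above about 20%, limit read from the data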;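 further: 0% = compound-free wells with enzyme and 100% = wells lacking proteasome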
Target sequence (Q9Y5K5 whole entry, looked up): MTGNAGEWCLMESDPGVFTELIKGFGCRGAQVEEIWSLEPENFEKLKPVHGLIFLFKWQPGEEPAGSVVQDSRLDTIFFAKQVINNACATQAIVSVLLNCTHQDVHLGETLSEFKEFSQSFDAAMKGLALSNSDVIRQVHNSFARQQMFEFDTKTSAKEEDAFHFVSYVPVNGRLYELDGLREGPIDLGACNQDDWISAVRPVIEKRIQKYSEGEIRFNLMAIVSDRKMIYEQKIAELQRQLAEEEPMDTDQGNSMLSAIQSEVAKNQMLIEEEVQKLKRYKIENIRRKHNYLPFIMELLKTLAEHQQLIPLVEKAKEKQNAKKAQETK
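Material: Human UCH37 enzyme supplied as purified proteasome complex | Schedule: 30 min compound-proteasome preincubation then 25 min substrate reaction, room temperature | Detection: AMC fluorescence from Ub-AMC cleavage, excitation 355 nm, emission 460 nm | Benchmarks: Wells without proteasome as full block, compound-free enzyme plus substrate as uninhibited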
pPAFAH FP inh: pPAFAH enzyme inhibitors, primary screen, biochemical, fluorescence polarization, human. recombinant pPAFAH, FP-rhodamine probe fluorescence polarization. inhibition, % at 3.39 µM. hit rate 1.5% among 330,000. Platelet-activating factor acetylhydrolase (Homo sapiens), Q13093;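 active means inhibition above the mean inhibition across the screen plus 3 SD, cut at about 25% in these data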;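 further: inhibitors block binding of the rhodamine activity-based probe so polarization drops; 0% = enzyme with DMSO and 100% = wells lacking pPAFAH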
PAFAH2 confirm: PAFAH2 enzyme inhibitors, confirmation, biochemical, fluorescence polarization, human. shares compounds with PAFAH2 FP inh. recombinant PAFAH2, FP-rhodamine activity probe. inhibition, % at 3.39 µM. hit rate 65% among 2,300;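 active means mean inhibition over three repeats above a set limit taken from the earlier primary screen, cut at about 30% in these data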;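 further: inhibitor blocks binding of rhodamine activity probe so polarization falls; 0% = enzyme with DMSO and 100% = wells lacking PAFAH2 protein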
The depositor's hits bear a star; . = no result given. Only some compounds are listed: those with a hit (about 4.8% of all), similar ones and a draw of the others.

SMILES	PAFAH1B3 inh	PAFAH1B2 inh	NR3A LBD binder	PAFAH2 FP inh	UCH37 inh	pPAFAH FP inh	PAFAH2 confirm
O=C(OCC(=O)N1CCc2ccccc21)C1=COCCO1	7	4	0	30*	2	8	19
O=C(NNC(=O)c1cc(-c2ccncc2)nc2ccccc12)Nc1ccc(F)cc1	5	6	-5	-2	0	-4	.
Cc1ccc(Nc2nc(N)nc(CSC(=S)N3CCOCC3)n2)c(C)c1	-4	0	-1	46*	2	2	42*
CC(c1ccncn1)N(C)C(=O)c1ccc2oc(Cc3ccccc3)nc2c1 (centres undefined)	6	-3	2	36*	-1	1	27
CCOC(=O)C1=C(C)N=c2s/c(=C\c3ccc(O)c([N+](=O)[O-])c3)c(=O)n2C1c1ccccc1OC (centres undefined)	20	15	0	36*	.	23	25
Cc1cc(C(=O)OCC(=O)NCc2ccccc2Cl)c(C)o1	0	2	-1	51*	-1	2	50*
CC1(NC(=O)C23CC4CC(CC(C4)C2)C3)CCS(=O)(=O)C1 (centres undefined)	-2	21	1	-4	4	1	.
NS(=O)(=O)c1cccc(NC(=O)COC(=O)c2ccccc2C(=O)c2ccccc2)c1	-4	-3	0	54*	1	8	51*
Cc1ccc(C=NNc2cc(C)nc(NCc3ccccc3)n2)cc1	.	.	.	.	2	.	.
Cc1cccc(NC(=O)COC(=O)c2n[nH]c3ccccc23)c1C	4	-1	0	59*	1	-5	46*
O=C(COC(=O)/C=C/c1ccc(F)cc1)NCc1ccco1	3	2	0	47*	5	12	29
Cn1cnnc1Sc1ccc(C(=O)OCC(=O)Nc2ccccc2)cc1[N+](=O)[O-]	0	0	-12	59*	5	7	41*
Cc1ccc(NCC(=O)NN=Cc2cc(O)ccc2[N+](=O)[O-])cc1	.	.	.	.	10	.	.
NS(=O)(=O)c1ccc(NC(=O)CN2CCN(S(=O)(=O)c3ccc(F)cc3)CC2)cc1	4	3	1	-2	4	2	.
CNC(=O)Nc1ccc(Cl)cc1	6	-2	-2	2	2	2	.
Cc1nc(C)c(C(=O)OCC(=O)Nc2ccccc2SCC#N)s1	-6	1	2	43*	1	6	33*
CC(=O)Nc1cccc(C(=O)OCC(=O)Nc2ccc(Cl)cn2)c1	3	1	-1	44*	4	-2	33*
CCOC(=O)C(C)=NNC(=O)c1cccc([N+](=O)[O-])c1	.	.	.	.	0	.	.
O=C(CNC(=O)C(c1ccccc1)c1ccccc1)NN=Cc1ccc(C(=O)O)cc1	.	.	.	.	1	.	.
O=C(CCC(=O)Nc1ccccc1)NN=Cc1ccco1	.	.	.	.	3	.	.
CC(C)(C)c1ccc(S(=O)(=O)N2CC(C(=O)O)Oc3ccc(Cl)cc32)cc1 (centres undefined)	-3	21	-4	34*	-2	7	19
CC(=NNC(=O)CSc1nc2ccccc2o1)c1ccc(O)cc1	.	.	.	.	2	.	.
COc1ccc(C=NNC(=O)c2nc(-c3ccccc3)n(-c3ccccc3)n2)cc1OC	.	.	.	.	-15	.	.
CCN(CC)c1ccc(C(=O)OCC(=O)N2CCCC2)cc1	3	0	0	36*	5	11	20
C[C@H]1COC(=O)CCCC/C=C\C[C@H](CC(=O)N(CCO)Cc2ccccc2)C(=O)N1	12	3	-1	2	0	3	.
SMILES	PAFAH1B3 inh	PAFAH1B2 inh	NR3A LBD binder	PAFAH2 FP inh	UCH37 inh	pPAFAH FP inh	PAFAH2 confirm
N#Cc1cccc(C(=O)OCC(=O)NCc2ccco2)c1	7	0	1	13	2	-8	.
Cc1nn(-c2ccccc2)c(C)c1C(=O)OCC(=O)Nc1ccccc1	3	7	0	55*	3	2	43*
COc1ccc(/C=C/C(=O)OCC(=O)Nc2cc(C(N)=O)cc(C(N)=O)c2)cc1	6	-4	-1	-4	.	-1	.
COc1cc2nc(CCc3ccccc3)oc(=O)c2cc1OC	3	13	-1	36*	-2	6	22
CCc1ccc(OCC(=O)N(Cc2cccs2)C2CCS(=O)(=O)C2)cc1 (centres undefined)	-3	7	0	2	6	6	.
Cc1ccc(C)c(S(=O)(=O)N=Nc2c(O)[nH]c3ccccc23)c1	0	3	-1	1	4	-2	.
CC(C)c1ncc(C(O)c2cccc3ccccc23)n1C (centres undefined)	6	3	-2	-1	0	2	.
C(=Nn1cnnc1)c1cccn1-c1ccccc1	.	.	.	.	6	.	.
O=S(=O)(Nc1nc2ccccc2nc1NCc1ccco1)c1ccc(Cl)cc1	9	12	0	10	-7	20	.
O=C(COC(=O)C1=COCCO1)Nc1ccc(Br)cc1Br	4	-1	1	58*	-4	9	46*
O=C(NN=Cc1coc2ccccc2c1=O)c1cn(-c2ccccc2)nc1-c1ccccc1	.	.	.	.	-10	.	.
O=C(COC(=O)c1ccccc1)NCc1cccs1	13	0	0	36*	5	9	20
C=CCNC(=S)NN=Cc1ccc(-c2ccc(OC)cc2)o1	.	.	.	.	-34	.	.
O=C(Oc1ccccc1)N1CCCC1	-6	-2	1	2	1	-3	.
Cc1ccccc1NC(=O)COC(=O)CC1CCCC1	-1	4	1	43*	0	.	29
Cc1c(C(=O)OC2CCCC2C)[nH]c2c1C(=O)CCC2 (centres undefined)	7	0	-3	59*	1	4	39*
CCOCCCNC(=O)C(NC(=O)Cc1cccs1)c1ccccc1 (centres undefined)	1	2	2	4	1	2	.
CC(C)(C)c1nc[nH]c(=O)c1Br	5	5	0	63*	3	8	41*
O=C(COC(=O)c1ccc(OC(F)F)cc1)NCc1cccs1	7	4	4	56*	0	17	29
CCC(C)NC(=O)COC(=O)c1csc2c1CCCC2 (centres undefined)	-6	5	-1	57*	-3	6	47*
COc1ccc(C=N/N=C2/NC(=O)C(CC(=O)O)S2)cc1OCc1ccccc1Cl (centres undefined)	.	.	.	.	16	.	.
CCOc1ccc(C(=O)OCn2nnc3ccccc3c2=O)cc1OC	9	1	-6	63*	0	1	52*
COc1cc(OC)c(OC)cc1C=NNC(=S)NCC1CCCO1 (centres undefined)	.	.	.	.	-94	.	.
COc1ccc(C(C)=NN2C(C)CCCC2C)c(OC)c1 (centres undefined)	.	.	.	.	1	.	.
COc1ccc(C2CC2C(=NO)c2ccccn2)cc1 (centres undefined)	.	.	.	.	4	.	.
CC1CC(=NO)C(C)CN1 (centres undefined)	.	.	.	.	0	.	.
COc1ccc(C=NNC(=O)/C(=C\Nc2nccc(C)n2)NC(=O)c2ccccc2)cc1	.	.	.	.	3	.	.

Source: PubChem BioAssay (several laboratories)
